Series [1] relates to RAW264.7. Kind of series: Induction of HO-1 expression in mouse RAW264.7 cells at 300 nM after 6 hrs by Western blotting. The series is classed as functional, cell-based. The essentials:
(§1)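 RAW cells treated with compound for 6 h (30–300 nM range); HO-1 detected in total cell lysates by Western blot.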
Background: Immunoblotting shows a protein as a band on a membrane.

Series [2] concerns the target NAD(P)H dehydrogenase [quinone] 1 (Mus musculus) (UniProt Q64669). Kind of series: Induction of NQO1 activity in mouse Hepa-1c1c7 cells after 48 hrs. In kind it is cell-based.
Series [3] has as its system RAW264.7. Kind of series: Induction of HO-1 expression in mouse RAW264.7 cells at 30 nM after 6 hrs by Western blotting. The series is classed as functional, cell-based. The essentials:
as §1

Series [4] relates to RAW264.7. Kind of series: Antiinflammatory activity in mouse RAW264.7 cells assessed as inhibition of IFN-gamma induced NO production after 24 hrs by Griess reaction. In kind it is functional, cell-based. In short, it runs like this:
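RAW 264.7 cells exposed to serial concentrations of compound together with IFN-γ (10 ng/mL) for 24 h; NO in supernatants quantified by Griess reaction. IC50 tested over 0.1 pM to 10 μM in 10-fold steps; values averaged from two separate experiments.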
(In general: Griess reagent forms a coloured azo dye with nitrite.)

Series [5] deals with RAW264.7. Description: Induction of HO-1 expression in mouse RAW264.7 cells at 100 nM after 6 hrs by Western blotting. In kind it is functional, cell-based. In short, it runs like this:
(§2)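 RAW 264.7 macrophages were exposed to compound at 10–100 nM for 6 h. HO-1 protein was detected by Western blot of total cell lysates.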

The subject of series [6] is RAW264.7. Description: Induction of HO-1 expression in mouse RAW264.7 cells at 10 nM after 6 hrs by Western blotting. The series is classed as functional, cell-based. The essentials: as §2
Series [7] has as its system Liver. Description: Induction of HO-1 expression in CD-1 mouse liver at 1 umol administered via gavage measured after 6 hrs by Western blotting. The series is classed as functional, tissue-based.
The test system of series [8] is Rattus norvegicus. Description: Toxicity in F344 rat assessed as growth rate at 0.3 to 60 umol administered via gavage. In kind it is organism-based. As to conditions: in vivo, po. In short, it runs like this: (§3)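 Tolerability was checked in rats in the aflatoxin B1 short-term hepatic tumorigenesis study, dosed at 0.3 to 60 μmol/kg. Growth rate and final body weight were compared with controls not given AFB1.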

In series [9] the test system is Rattus norvegicus. Description: Toxicity in F344 rat assessed as effect on body weight at 0.3 to 60 umol administered via gavage. In kind it is organism-based. As to conditions: in vivo, po. The essentials:
as §3

The subject of series [10] is Liver. Kind of series: Antitumor activity against aflatoxin B1-induced tumorigenesis in F344 rat liver assessed as reduction in tumor burden at 10 umol/kg administered via gavage relative to control. The arrangement: scale not given: the % may be the effect or the level left. The series is classed as functional. The essentials: (§4)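 Short-term rat model of liver tumorigenesis induced with aflatoxin B1. Test agent was given at 0.3 to 60 μmol/kg. Preneoplastic foci were scored in liver, and tumor burden was expressed against the AFB1-treated positive control group.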

Series [11] concerns Stomach. Kind of series: Induction of HO-1 expression in CD-1 mouse stomach at 1 umol administered via gavage measured after 6 hrs by Western blotting. The series is classed as functional, tissue-based. The essentials: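 Male CD-1 mice, three per group, received 1 μmol of compound in DMSO by gavage. Stomachs were harvested 6 h later, and HO-1 was detected by Western blot of tissue.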

Series [12] is described as follows: Antiinflammatory activity in CD-1 mouse Macrophage assessed as inhibition of IFN-gamma induced NO production after 48 hrs by Griess reaction. The series is classed as functional, cell-based.
Series [13] in a line: Cytotoxicity against CD-1 mouse macrophages at 10 uM. As to conditions: macrophage. In kind it is cell-based.
Series [14] concerns Liver. Description: Antitumor activity against aflatoxin B1-induced tumorigenesis in F344 rat liver assessed as reduction in tumor burden at 0.3 umol/kg administered via gavage relative to control. The series is classed as functional. The arrangement: scale not given: the % may be the effect or the level left. In short, it runs like this:
as §4

For series [15], the system named is RAW264.7. Description: Ratio of CDDO IC50 to compound IC50 for inhibition of IFN-gamma induced NO production in mouse RAW264.7 cells. The series is classed as functional. The essentials: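 RAW 264.7 cells were co-treated with compound (0.1 pM to 10 μM, 10-fold dilutions) and IFN-γ 10 ng/mL for 24 h. Nitric oxide in supernatants was measured by the Griess reaction. IC50 is the mean of two separate experiments, and the ratio is taken against CDDO's IC50.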

For series [16], the system named is Macrophage. Description: Ratio of CDDO IC50 to compound IC50 for inhibition of IFN-gamma induced NO production in mouse macrophages. In kind it is functional.
The test system of series [17] is Liver. Description: Antitumor activity against aflatoxin B1-induced tumorigenesis in F344 rat liver assessed as reduction in tumor burden at 30 umol/kg administered via gavage. The series is classed as functional, tissue-based. In short, it runs like this:
as §4

In series [18] the test system is Liver. Kind of series: Antitumor activity against aflatoxin B1-induced tumorigenesis in F344 rat liver assessed as reduction in tumor burden at 60 umol/kg administered via gavage. In kind it is functional, tissue-based. The essentials: as §4
For series [19], the system named is Liver. Kind of series: Antitumor activity against aflatoxin B1-induced tumorigenesis in F344 rat liver assessed as inhibition of preneoplastic foci formation administered via gavage. The series is classed as functional, tissue-based. The essentials: as §4
Series [20] deals with RAW264.7. Description: Inhibition of IFN-gamma induced iNOS expression in mouse RAW264.7 cells at 30 nM after 24 hrs by Western blotting. In kind it is functional, cell-based.
In series [21] the test system is Macrophage. Description: Antiinflammatory activity in CD-1 mouse Macrophage assessed as inhibition of IFN-gamma induced NO production after 48 hrs by Griess reaction in presence of glucocorticoid antagonist mifepristone. The series is classed as functional, cell-based.
Series [22] deals with RAW264.7. Description: Inhibition of IFN-gamma induced iNOS expression in mouse RAW264.7 cells at 300 nM after 24 hrs by Western blotting. The series is classed as functional, cell-based.

Molecules are shown by their SMILES. Where “and” joins values, the source holds several entries; their conditions need not be identical. Equal entries are not always repeated. Calls of active or inactive are those of the source. The rule behind the calls is not given here.

NAD(P)H dehydrogenase [quinone] 1 (Mus musculus), sequence (Q64669 whole entry): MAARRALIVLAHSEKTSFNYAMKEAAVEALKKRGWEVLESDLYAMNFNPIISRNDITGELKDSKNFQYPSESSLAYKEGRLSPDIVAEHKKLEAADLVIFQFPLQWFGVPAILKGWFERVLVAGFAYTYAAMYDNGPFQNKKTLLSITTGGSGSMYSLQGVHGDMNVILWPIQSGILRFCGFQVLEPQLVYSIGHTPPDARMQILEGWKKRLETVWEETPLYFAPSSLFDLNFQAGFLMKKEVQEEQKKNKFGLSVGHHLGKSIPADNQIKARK

Take `CC1(C)C(=O)C(C#N)=C[C@]2(C)C3=CC(=O)C(C#N)=C[C@]3(C#Cc3nccs3)CCC12` (mixture of isomers): the outcome in [1] and in series [3] was Active. Besides, the CD in series [2] is 35 nM. Further, in [4] (Mus musculus, RAW264.7, 24 h), the IC50 stood at 10 nM.

`CC1(C)C(=O)C(C#N)=C[C@]2(C)C3=CC(=O)C(C#N)=C[C@]3(C#C[Si](C)(C)C)CC[C@@H]12`: the CD in series [2] turned out to be 3 nM. Further, the outcome in [5] and in [6] was Active.

As for `CC1(C)CC[C@]2(C(=O)n3ccnc3)CC[C@]3(C)[C@H](C(=O)C=C4[C@@]5(C)C=C(C#N)C(=O)C(C)(C)[C@@H]5CC[C@]43C)[C@@H]2C1`, the outcome in series [7] and in series [11] was Active. The molecule further yielded a CD in [2] of 3.3 nM. For the same molecule, the Activity result is recorded as “Non-toxic” in [8], “Non-toxic” in series [9] and 99% in [10]. Moreover, the half-inhibitory concentration (IC50) in series [4] (Mus musculus, RAW264.7, 24 h) is 1 nM.

Regarding `CC1(C)CC[C@]2(C(=O)O)CC[C@]3(C)[C@H](C(=O)C=C4[C@@]5(C)C=C(C#N)C(=O)C(C)(C)[C@@H]5CC[C@]43C)[C@@H]2C1` [BARDOXOLONE], the IC50 in series [12] (macrophage) was 4.3 nM and 0.5 nM; in series [4] (Mus musculus, RAW264.7, 24 h), 17 nM. Moreover, the Activity result in [13] is “Non-toxic”. Further, the outcome in series [7] and in series [11] was inactive. In series [2], this molecule showed a CD of 2.3 nM.

`C#C[C@@]12C=C(C#N)C(=O)C=C1[C@]1(C)C=C(C#N)C(=O)C(C)(C)[C@H]1CC2` showed a CD in [2] of 0.9 nM. In addition, the result in [5] and in [6] was Active. Moreover, the IC50 in [4] (Mus musculus, RAW264.7, 24 h) turned out to be 1 nM.

As for `C#C[C@]12C=C(C#N)C(=O)C=C1[C@@]1(C)C=C(C#N)C(=O)C(C)(C)[C@@H]1CC2` (racemic) [listing 1 of 2 here], the half-inhibitory concentration (IC50) in series [12] (Mus musculus, CD-1, Macrophage, 48 h) was found to be 0.056 nM; in series [4] (raw264.7), 1 nM. The Activity in series [14] is recorded as 90%; in [8], “Non-toxic”; in series [9] it was “Non-toxic”; in series [10], 99%. Besides, the figures for the Ratio in series [15] and in series [16] were 20 and 80, respectively.

For the molecule `C#C[C@]12C=C(C#N)C(=O)C=C1[C@@]1(C)C=C(C#N)C(=O)C(C)(C)[C@@H]1CC2` (racemic) [listing 2 of 2 here], the result in [17], in series [18], in series [1], in [3], in series [5] and in [6] was Active. For the same molecule, the result in [11] was Active. In [2], this molecule came in with a CD of 0.9 nM. The inhibition entry in [19] was “Dose-dependent effect”. Besides, the inhibition entry in series [20] was “Active”.

Molecule `C#C[C@]12C=C(C#N)C(=O)C=C1[C@@]1(C)C=C(C#N)C(=O)C(C)(C)[C@@H]1CC2` displayed a CD in series [2] of 2.7 nM. Further, the outcome in [5] and in series [6] was Active.

As to `CC1(C)C(=O)C(C#N)=C[C@@]2(C)C3=CC(=O)C(C#N)=C[C@@]3(C#C[Si](C)(C)C)CC[C@H]12`, the CD in series [2] turned out to be 2.3 nM. The result in series [5] and in series [6] was Active. The IC50 in [4] (Mus musculus, RAW264.7, 24 h) is 2 nM.

As for `CC1(C)C(=O)C(C#N)=C[C@]2(C)C3=CC(=O)C(C#N)=C[C@]3(C)CC[C@@H]12` (racemic), the outcome in series [1] and in series [7] was Active. The inhibition result in [21] and in series [22] was “Active” throughout. This molecule also gave a CD in series [2] of 18 nM.

In the case of `CC1(C)C(=O)C(C#N)=C[C@]2(C)C3=CC(=O)C(C#N)=C[C@]3(C#C[Si](C)(C)C)CC[C@@H]12` (racemic), the result in series [1], in series [3], in series [5] and in series [6] was Active. For the same molecule, in series [2], the CD worked out at 3.5 nM. Besides, in series [20], the inhibition result is “Active”.

With `COC(=O)C#C[C@]12C=C(C#N)C(=O)C=C1[C@@]1(C)C=C(C#N)C(=O)C(C)(C)[C@@H]1CC2` (racemic), the result in series [1] and in [3] was Active. Further, the CD in series [2] came to 85 nM. Further, the half-inhibitory concentration (IC50) in series [4] (Mus musculus, RAW264.7, 24 h) was 20 nM.

A word on the IC50: it is the concentration that inhibits the measured activity by half.

For the origin of these results see ChEMBL document CHEMBL1759862, “Tricyclic compounds containing nonenolizable cyano enones. A novel class of highly potent anti-inflammatory and cytoprotective agents” (J Med Chem, 2011).
